The nature of data set [1]: Cytotoxicity against mouse J774.1 cells assessed as cell viability after 48 hrs by MTT assay. It counts as cell-based. The following applies: J774.1, 48 h. The gist of the method:
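J774.1 macrophages in DMEM with 4 mM L-glutamine and 10% heat-inactivated FCS, 5×10^4 cells/well, attached 48 h at 37 °C, 5% CO2. Exposed 48 h to compounds (12.5–400.0 µM) or vehicle. MTT 0.1 mg/mL final, 3 h at 37 °C; formazan dissolved in DMSO/glycine buffer pH 10.5, A560. IC50 by linear regression versus solvent control.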
In general terms: Formazan colour is commonly taken as a measure of viable cells.

Data set [2] relates to Trypanosoma cruzi. As to the kind of experiment: Trypanosomicidal activity against axenic epimastigote stage of Trypanosoma cruzi Tulahuen 2 assessed as growth inhibition. The class given is functional, organism-based. The gist of the method: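 Tulahuen 2 epimastigotes grown axenically at 28 °C in BHI-tryptose with 5% FCS, harvested late log phase, 3×10^6/mL in 24-well plates. Compound added from DMSO stock (≤1% DMSO). Growth as A590 at day 0 and day 5; % inhibition from blank-corrected absorbances; ID50 = concentration halving absorbance relative to untreated controls.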

For data set [3], the system named is Trypanosoma cruzi. Put plainly: Trypanosomicidal activity against amastigote stage of Trypanosoma cruzi Tulahuen C4 transfected with beta-D-galactosidase infected in african green monkey Vero cells assessed as growth inhibition incubated 5 days prior to beta-D-galactopyranoside addition measured after 4 to 5 hrs by colorimetric assay. The class given is functional, organism-based. In outline:
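VERO monolayer in phenol red-free RPMI 1640 with 10% FCS, infected with 5×10^4 LacZ-transfected Tulahuen C4 trypomastigotes/well, 24 h at 37 °C, 5% CO2. Compounds added for 5 days. CPRG substrate added, 4–5 h at 37 °C, A570. Actives (>50% inhibition) retested in duplicate at 10.0–0.16; IC50 by logarithmic regression versus untreated control.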

Data set [4] relates to Mycobacterium tuberculosis. As to the kind of experiment: Antimycobacterial activity against Mycobacterium tuberculosis H37Rv assessed as growth inhibition after 5 days by MTT assay. It counts as functional. To be noted: 120 h. In outline: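 MTB inoculum made from 20–30-day slant growth in Tween 80/0.2% BSA, adjusted to McFarland No. 1, then diluted in 7H9GC broth (Middlebrook 7H9, glycerol, Casitone, OADC). Final inoculum about 1.2 × 10^6 CFU/mL. Compounds taken from DMSO stock to final 0.4–25 in broth, with a DMSO control. Plates run 5 days at 37 °C, then tetrazolium (MTT)–Tween 80 added for a further 24 h at 37 °C. Read-out is MIC.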

A short description of data set [5]: Selectivity index, ratio of IC50 for mouse J774.1 cells to MIC for Mycobacterium tuberculosis H37Rv. The class given is functional. The gist of the method: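 Cytotoxicity: J774.1 macrophages in DMEM with 4 mM L-glutamine and 10% heat-inactivated FCS, seeded at 5 × 10^4/well, attached 48 h at 37 °C, 5% CO2. Exposed 48 h to 12.5–400.0 µM compound or vehicle. MTT at 0.1 mg/mL final for 3 h, formazan dissolved in DMSO/glycine buffer pH 10.5, A560 read. IC50 by linear regression, divided by the MIC against the same MTB strain.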

Data set [6] can be described thus: Selectivity index, ratio of IC50 for mouse J774.1 cells to IC50 for amastigote stage of Trypanosoma cruzi Tulahuen C4. The class given is toxicity. The following applies: read-out: Ratio IC50.

Usually IC50 stands for the point on the concentration scale where inhibition reaches its midpoint. A word on the MIC: it is the least concentration at which growth counts as inhibited.

Values after ≈ are worked out from the molar mass of the structure shown.

As to `Cc1[nH]cnc1C(=O)N/N=C/c1no[n+]([O-])c1C`, the results for the IC50 in data set [1], in data set [2] and in data set [3] were > 400 µM, > 150 µM and > 40 µM, respectively. Besides, the MIC in data set [4] was > 100 µM.
With `Cc1c(C(=O)N/N=C/c2ccco2)no[n+]1[O-]`, the IC50 in data set [1] is > 400 µM; in data set [2], > 150 µM; in data set [3] it was > 42.4 µM. Moreover, the MIC in data set [4] is > 106 µM.
For the compound `O=C(N/N=C/c1ccc2nonc2c1)c1ccncc1`, the IC50 in data set [1] is > 400 µM; in data set [2] it was > 150 µM; in data set [3] it was > 37.5 µM. Also, the MIC in data set [4] is > 93.6 µM.
For `Cc1c(C(=O)N/N=C/c2ccc(Br)cc2)no[n+]1[O-]`, the IC50 is 162 µM in data set [1], > 150 µM in data set [2] and > 29.6 µM in data set [3]. Besides, the “Selectivity Index” value in data set [5] is <2. For the same compound, the MIC in data set [4] is > 74 µM. In data set [6], the selectivity ratio was < 5.
With `Cc1c(C(=O)N/N=C/c2ccc3c(c2)OCO3)no[n+]1[O-]`, the IC50 in data set [1] is > 400 µM; in data set [2] it was > 150 µM; in data set [3], > 34.5 µM. The MIC in data set [4] is > 86.2 µM.
The corresponding values for `Cc1[nH]cnc1C(=O)N/N=C/c1c(-c2ccccc2)no[n+]1[O-]` are > 400 µM, > 150 µM, > 32.1 µM and > 80.1 µM.
As to `CC(=O)Nc1ccc(/C=N/NC(=O)c2no[n+]([O-])c2C)cc1`, the IC50 in data set [1] is 235 µM; in data set [2] it was > 150 µM; in data set [3] it was > 33 µM. In data set [5], the “Selectivity Index” value is on record as <3. In data set [4], the MIC is > 82.5 µM.
For the compound `COC(=O)c1no[n+]([O-])c1C`, the IC50 was > 50 µM in data set [2] and > 62.3 µM in data set [3].
As to `Cc1c(/C=N/NC(=O)c2no[n+]([O-])c2C)no[n+]1[O-]`, the values for the IC50 in data set [1], in data set [2] and in data set [3] were > 400 µM, 81.3 µM and > 37.5 µM, respectively. In addition, in data set [4], the MIC is > 93.6 µM.
In the case of `Cc1c(C(=O)N/N=C/c2ccccc2)no[n+]1[O-]`, the IC50 was > 400 µM in data set [1], 151 µM in data set [2] and > 40.7 µM in data set [3]. For the same compound, the MIC in data set [4] was > 102 µM.
The corresponding values for `Cc1c(/C=N/NC(=O)c2cccnc2)no[n+]1[O-]` are > 400 µM, > 150 µM, > 40.5 µM and > 101 µM.
As for `Cc1c(C(=O)N/N=C/c2ccc([N+](=O)[O-])s2)no[n+]1[O-]`, the results for the IC50 in data set [1], in data set [2] and in data set [3] were > 400 µM, 50 µM and > 33.7 µM, respectively. Further, the “Selectivity Index” value in data set [5] was >10. The MIC in data set [4] amounted to 42.1 µM (≈ 12.5 µg/mL).
In the same order, the values of `O=C(N/N=C/c1c(-c2ccccc2)no[n+]1[O-])c1cnn(-c2ccccc2)c1` are 41.7 µM, > 150 µM, > 26.7 µM, <0.6 and > 66.8 µM.
On to `O=C(N/N=C/c1ccc2nonc2c1)c1cccnc1`, for which the IC50 in data set [1] is 209 µM; in data set [2] it was > 150 µM; in data set [3], > 37.5 µM. The “Selectivity Index” value in data set [5] is on record as <2. In data set [4], the MIC is > 93.6 µM. Moreover, in data set [6], the selectivity ratio is < 5.5.
Take `Cc1c(C(=O)N/N=C/c2ccc(N(C)C)cc2)no[n+]1[O-]`: the results for the IC50 in data set [1], in data set [2] and in data set [3] were 129 µM, > 150 µM and > 34.6 µM, respectively. For the same compound, the “Selectivity Index” value in data set [5] is listed as <1.5. For the same compound, the MIC in data set [4] was > 86.5 µM. Also, the selectivity ratio in data set [6] was < 3.
For `COc1cc(/C=N/NC(=O)c2no[n+]([O-])c2C)cc(OC)c1OC`, the IC50 in data set [1] was > 300 µM. Also, the MIC in data set [4] is > 74.4 µM.
With `NNC(=O)c1cnn(-c2ccccc2)c1`, the IC50 in data set [3] was > 49.5 µM.
Regarding `Cc1c(/C=N/NC(=O)c2cnn(-c3ccccc3)c2)no[n+]1[O-]`, the IC50 is 295 µM in data set [1], > 150 µM in data set [2] and > 32.1 µM in data set [3]. Also, the “Selectivity Index” value in data set [5] is reported as <4. Moreover, the MIC in data set [4] was > 80.1 µM.
`NNC(=O)c1cccnc1` [NICOTINIC ACID HYDRAZIDE]: the results for the IC50 in data set [2] and in data set [3] were > 150 µM and > 73 µM, respectively.
The corresponding values for `Cc1c(C(=O)NN)no[n+]1[O-]` are > 50 µM and > 62.3 µM.
Turning to `Cc1c(C(=O)N/N=C/c2ccccn2)no[n+]1[O-]`, the figures for the concentration for half-maximal inhibition (IC50) in data set [1], in data set [2] and in data set [3] were > 400 µM, > 150 µM and > 40.5 µM, respectively. Moreover, the minimal inhibitory concentration (MIC) in data set [4] is > 101 µM.
On to `Cc1c(C(=O)N/N=C/c2c(-c3ccccc3)no[n+]2[O-])no[n+]1[O-]`, for which the IC50 in data set [1] is > 400 µM; in data set [2], 25.1 µM; in data set [3], > 30.3 µM. In addition, the MIC in data set [4] is > 75.8 µM.
As to `NNC(=O)c1ccncc1` [ISONIAZID], the IC50 in data set [1] was > 400 µM; in data set [2], > 150 µM. The “Selectivity Index” value in data set [5] is >1000. Besides, the MIC in data set [4] amounted to 0.4 µM (≈ 0.0549 µg/mL).
Take `COc1ccc(/C=N/NC(=O)c2no[n+]([O-])c2C)cc1OC`: the 50% inhibitory concentration (IC50) in data set [1] was > 400 µM. Also, the MIC in data set [4] is > 81.6 µM.
Take `Cc1c(C(=O)N/N=C/c2ccc([N+](=O)[O-])o2)no[n+]1[O-]`: the figures for the IC50 in data set [1], in data set [2] and in data set [3] were 68 µM, 50.1 µM and > 35.6 µM, respectively. For the same compound, the “Selectivity Index” value in data set [5] is 1.5. Further, the MIC in data set [4] stood at 44.5 µM (≈ 12.5 µg/mL). Also, in data set [6], the selectivity ratio was < 2.
As to `O=C(N/N=C/c1c(-c2ccccc2)no[n+]1[O-])c1cccnc1`, the IC50 in data set [1] was 195 µM; in data set [2], 58.9 µM; in data set [3], > 32.4 µM. Also, the “Selectivity Index” value in data set [5] turned out to be 5. Further, the MIC in data set [4] is 40.5 µM (≈ 12.5 µg/mL). The selectivity ratio in data set [6] is < 6.
`Cc1nc2ccccn2c1C(=O)N/N=C/c1ccc2no[n+]([O-])c2c1`: the IC50 in data set [1] is 141 µM; in data set [2] it was > 150 µM; in data set [3], > 30.9 µM. The “Selectivity Index” value in data set [5] worked out at 1.8. The MIC in data set [4] stood at 77.2 µM (≈ 26 µg/mL). In addition, in data set [6], the selectivity ratio is < 4.
As to `Cc1c(C(=O)N/N=C/c2ccccc2O)no[n+]1[O-]`, the IC50 was 246 µM in data set [1], 39.8 µM in data set [2] and > 38.7 µM in data set [3]. Also, the “Selectivity Index” value in data set [5] was <3. For the same compound, in data set [4], the MIC was > 95.4 µM. Besides, in data set [6], the selectivity ratio was < 6.
As for `NNC(=O)c1ccc2c(c1)OCO2`, the IC50 is > 150 µM in data set [2] and > 55.6 µM in data set [3].
`Cc1c(C(=O)N/N=C/c2ccc(C(F)(F)F)cc2)no[n+]1[O-]`: the IC50 was > 400 µM in data set [1], > 150 µM in data set [2] and > 31.9 µM in data set [3]. In addition, the minimum inhibitory concentration (MIC) in data set [4] is > 79.6 µM.
As for `Cc1c(C(=O)N/N=C/c2ccc3no[n+]([O-])c3c2)no[n+]1[O-]`, the IC50 was > 400 µM in data set [1], > 150 µM in data set [2] and > 32.9 µM in data set [3]. Also, in data set [5], the “Selectivity Index” value was >5. Moreover, the MIC in data set [4] amounted to 82.2 µM (≈ 25 µg/mL).
Take `Cc1c(C(=O)N/N=C/c2ccc(C(=O)O)cc2)no[n+]1[O-]`: the results for the IC50 in data set [1], in data set [2] and in data set [3] were > 300 µM, > 150 µM and > 34.5 µM, respectively. In data set [4], the MIC is > 86.2 µM.

These data come from ChEMBL document CHEMBL2331334, “Hybrid furoxanyl N-acylhydrazone derivatives as hits for the development of neglected diseases drug candidates” (Eur J Med Chem, 2013).
